Bioassay records as filed in PubChem.
This is a sample that favours compounds with a hit; in the whole collection about 5.6% have one here.
aDG glyco up = increases alpha dystroglycan glycosylation; Pro5-aDG cells, alpha-DG glycosylation AlphaScreen (IIH6); 0% Pro5, 100% B10-LARGE cell signal; activation, % at 10 µM; actives 0.22% (n = 360,000); AID 624168;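 active = activation of at least 8% versus controls, or a plate z-score of at least 8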;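 note: Pro5 are CHO cells carrying HIG-tagged alpha-DG that lacks glycosylation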
GRIN3A LBD mod = modulators (binders) of human NR3A ligand-binding domain; NR3A LBD differential scanning fluorimetry, Tm shift; 0% = protein alone, 100% = glycine-bound protein; Tm shift relative to glycine control, % at 25 µM; actives 2.5% (n = 340,000); AID 1259313;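 active = melting temperature shift of at least 10% of the positive control shift, at one fixed dose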
UPR CHOP act = apoptotic UPR (CHOP) activation. CHO-CHOP luciferase reporter, luminescence; percent of tunicamycin response over DMSO baseline. actives 0.34% (n = 330,000). activation, % at 10 µM;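 active = at 10 µM dose, activation of 40% or more, normalized to positive control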;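 note: 100% = tunicamycin at 10 µg/mL and 0% = DMSO alone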
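System: CHO-CHOP luciferase reporter cell line | Buffer or medium: F12 medium containing 10% fetal bovine serum | Doses: One dose, 10 µM in 0.5% DMSO | Times: 6 h compound exposure at 37 °C after overnight seeding | Signal: Luciferase luminescence | Read-out: % activation vs tunicamycin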
CHOP inh = blocks CHOP induction under ER stress. inhibition, % at 10 µM. actives 3.8% (n = 220,000). CHO-K1 CHOP-promoter luciferase, tunicamycin-induced, 15-18 h;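 active = compounds that reduced the stress-induced luciferase reporter signal by more than about 70% of percent inhibition, limit read from the data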;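 note: 0% = tunicamycin plus vehicle and 100% = wells without tunicamycin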
XBP1 UPR activ = activators of adaptive arm of unfolded protein response (XBP1); CHO-XBP1 luciferase reporter, IRE1-XBP1 UPR activation, luminescence; percent of tunicamycin response, DMSO as zero; activation, % at 20 µM; actives 0.33% (n = 330,000); AID 463104;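 active = versus positive control, 20 µM dose yields 30% or more activation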;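 note: 100% = tunicamycin at 10 µg/mL and 0% = DMSO only wells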
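assay system = CHO-XBP1 luciferase reporter cells | amount = 1000 cells/well | buffer or medium = F12 plus 10% FBS | compound dosing = single point, 20 µM final compound, 1% DMSO | incubation = 16-18 h cell attachment at 37 °C, then 6 h compound exposure | detection = Steady-Glo luminescence read | controls = tunicamycin 10 µg/mL and vehicle-only wells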
MPTP inh = blocks calcium-induced mitochondrial swelling | isolated mouse mitochondria, Ca2+ swelling absorbance, 30 min | inhibition, % at 10 µM | actives 1.4% (n = 360,000) | AID 602449;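 active = inhibition of 50% or more, scaled per plate between neutral and stimulator controls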;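 note: 0% = DMSO wells given calcium and 100% = 1 mM EGTA wells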
Rh123 counter = mitochondrial membrane potential, counter-screen. shares compounds with MPTP inh. isolated mitochondria, Rhodamine 123 fluorescence. inhibition, % at 10 µM. actives 78% (n = 5,000). AID 624504; in the data active = inhibition above about 22%;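 note: 0% = DMSO vehicle and 100% = positive control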
MPTP swell DR = MPTP inhibition, dose response swelling confirmation | actives 58% (n = 780) | shares compounds with MPTP inh | IC50, µM | isolated mitochondria swelling, absorbance; in the data active = IC50 below about 20 µM
MPTP counter DR = counter-screen for mitochondrial permeability transition pore inhibitors, dose response | shares compounds with MPTP inh | isolated mitochondria counterscreen, fluorescence read-out | IC50, µM | actives 49% (n = 780) | AID 651564; in the data active = IC50 below about 80 µM
* marks the source's active call; other numbers are inactive results; i = inactive; x = not tested or not shown.

SMILES | aDG glyco up | GRIN3A LBD mod | UPR CHOP act | CHOP inh | XBP1 UPR activ | MPTP inh | Rh123 counter | others
CCOC(=O)/C(=C/C=C1\Sc2ccccc2N1CC)C(C)=O | 0 | 0 | 1 | 30 | 4 | 2 | x
O=C(c1cc2sccc2n1Cc1ccccc1)N1CCN(c2nc3ccccc3s2)CC1 | 6 | -1 | 2 | 71* | -4 | 102* | 102*
CCN(CC)S(=O)(=O)c1cccc(NC(=O)CCSc2ccc(Cl)cc2)c1 | 0 | 2 | x | 40 | x | 76* | 85*
CC(C)COc1ccc(C(=O)OC2CC(C)(C)OCC2CN(C)C)cc1 (stereo unspecified) | 2 | -2 | -1 | 71* | 1 | 68* | -8 | MPTP swell DR=12*;MPTP counter DR=>80
Cc1nc(N2CCC(C)CC2)c2c(C)c(C(=O)Nc3cccc(C(F)(F)F)c3)sc2n1 | 1 | 12* | -2 | 33 | -4 | 84* | 17 | MPTP swell DR=i;MPTP counter DR=7.7*
O=C(NCCSc1ccccc1)c1ccc(Br)cc1 | 0 | 0 | 2 | -11 | 1 | 2 | x
COc1ccc(C)c2sc(N(CCCN(C)C)C(=O)CS(=O)(=O)c3ccc(F)cc3)nc12 | 0 | x | -1 | x | 1 | 85* | -18 | MPTP swell DR=5.7*;MPTP counter DR=>80
O=C(Nc1ccc(Oc2cccc(C(F)(F)F)c2)nc1)c1cccs1 | 0 | -5 | 3 | 40 | 0 | 50* | 57*
CCCCN1C(=O)c2ccc(C(=O)Nc3ccc(C)c(S(=O)(=O)N(C)C)c3)cc2C1=O | 0 | -9 | -1 | 45 | 0 | 69* | 69*
CN1CCN(c2ccc(S(=O)(=O)N3CCCCC3)cc2NC(=O)/C=C/c2ccc(Cl)c([N+](=O)[O-])c2)CC1 | 1 | -6 | 16 | x | 3 | 3 | x
COc1cc(/C=C(\C#N)c2nc3ccccc3[nH]2)ccc1OC(=O)c1ccco1 | 0 | 9 | 7 | 27 | 17 | 2 | x
CCCC(=O)OCCNc1cc(SCc2ccco2)c2nonc2c1[N+](=O)[O-] | 0 | -1 | -4 | 13 | -4 | 0 | x
O=C1S/C(=C\c2ccc(O)c([N+](=O)[O-])c2)C(=O)N1c1ccccc1Cl | 0 | 2 | 0 | 48 | 0 | 59* | 71*
CCOCc1c(C(=O)NCC(c2ccco2)N2CCCC2)oc2ccccc12 (stereo unspecified) | 0 | 1 | 1 | x | 0 | 0 | x
CCN1/C(=C/c2ccc3cc(C)ccc3[n+]2CC)Sc2cc(C)c(C)cc21 | 4 | -1 | 20 | 60 | 6 | 106* | 93*
COc1ccccc1NS(=O)(=O)c1cc(NC(=O)c2ccc(Cl)nc2)ccc1Cl | 2 | 16* | 1 | 56 | 0 | 56* | 72*
COc1ccc(C(C#N)CC(=O)c2ccc(OC)c(OCc3ccccc3)c2)cc1OC (stereo unspecified) | 0 | x | x | x | x | 0 | x
Cc1cc(C)nc(N/N=C/c2cccc(Cl)c2)n1 | 0 | -1 | 0 | -13 | 0 | -1 | x
Fc1ccc(C2=Nn3c(nnc3-c3n[nH]c4c3CCC4)SC2)cc1 | 0 | 3 | 2 | -15 | 4 | -1 | x
O=C1Nc2ccc(Cl)cc2C(C#CC2CC2)(C(F)(F)F)O1 (stereo unspecified) | 0 | -25 | 1 | x | -6 | 8 | x
CCCCCCN1C[C@H](O)[C@@H](n2cc(C3CC3)nn2)C[C@@H]1c1ccc(C)cc1 | 0 | x | x | x | x | -1 | x
